{"source": "paper PMC6099444", "about": "(Journal of Clinical Pharmacology, 2018)", "format_in_all_cases": "in vivo, human", "key": {"[1]": {"system": "urine uric acid", "test": "Urine uric acid pharmacodynamics", "conditions": "for CLUR, Mean (SD) / FEUA, Mean (SD) / AeUR, Change From Baseline (%) / CLUR, Change From Baseline (%) / FEUA, Change From Baseline (%) / AeUR, Mean (SD) / AeUR, %Change From Baseline / CLUR, %Change From Baseline / FEUA, %Change From Baseline: ALLO 300 mg or both; for AeUR, Change From Baseline (%) / CLUR, Change From Baseline (%) / FEUA, Change From Baseline (%) / AeUR, %Change From Baseline / CLUR, %Change From Baseline / FEUA, %Change From Baseline: mean (SD)", "how_it_was_run": "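Total-catch urine was collected days 1, 7, 8, 14, 21 in intervals from 0–1 to 22–24 h postdose. Water: 240 mL on waking and at 22 h, 160 mL frequently postdose. Uric acid and creatinine were assayed centrally. AeUR = concentration × volume; CLUR = AeUR/plasma urate AUC same interval; fractional excretion = (CLUR/CrCl) × 100; rate = AeUR/interval hours. % change uses time-matched day −1 baseline.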"}, "[2]": {"test": "Urine pharmacokinetics", "conditions": "for Ae0‐24: urine; for Ae0‐24 / CLR0‐24: geometric LS mean (95% CI)"}, "[3]": {"test": "Plasma pharmacokinetics, phase 1b multiple-dose drug-drug interaction study", "conditions": "for plasma exposure on coadministration, result in words: verinurad: with allopurinol 300 mg, colchicine: with verinurad 10 mg", "how_it_was_run": "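Adult males with gout were randomized 1:1 to two sequences. They took a once-daily oral xanthine oxidase inhibitor 300 mg or urate reabsorption inhibitor 10 mg alone (days 1–7), both (days 8–14), then the other agent (days 15–21). Fasted overnight, no food 4 h postdose. Plasma was sampled days −1, 7, 14, 21 predose to 24 h. Parent and metabolite were measured by LC-MS/MS (methanol precipitation, isotope internal standards). Noncompartmental Tmax, Cmax, AUC0‐24; geometric LS mean ratio combo/alone.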"}, "[4]": {"system": "serum uric acid", "test": "Serum uric acid pharmacodynamics in adult male subjects with gout", "conditions": "verinurad 10 mg, allopurinol 300 mg, once daily for 7 days, alone or combined", "how_it_was_run": "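Adult males with gout received a once-daily oral xanthine oxidase inhibitor 300 mg, a urate reabsorption inhibitor 10 mg, or both for 7 days each in a randomized crossover sequence. Fasted overnight before sampling. Serum was drawn days 7, 14, 21 predose to 24 h postdose, with extra predose points day 1, and uric acid measured by a central lab. Read-out is maximum % change from time-matched day −1 baseline.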"}, "[5]": {"conditions": "0‐ to 12‐hour interval, VERU 10 mg"}, "[6]": {"conditions": "0‐ to 12‐hour interval, multiple daily doses VERU 10 mg"}, "[7]": {"conditions": "0‐ to 24‐hour interval, VERU 10 mg"}, "[8]": {"conditions": "12‐ to 24‐hour interval, VERU 10 mg"}, "[9]": {"conditions": "treatment ALLO 300 mg once daily"}, "[10]": {"conditions": "treatment VERU 10 mg + ALLO 300 mg once daily"}, "[11]": {"conditions": "VERU 10 mg + ALLO 300 mg compared with allopurinol alone"}, "[12]": {"conditions": "VERU 10 mg + ALLO 300 mg compared with allopurinol alone, plasma"}, "[13]": {"conditions": "VERU 10 mg + ALLO 300 mg compared with allopurinol alone, plasma, listed as oxypurinol"}, "[14]": {"conditions": "treatment VERU 10 mg once daily"}}, "note": "“Also recorded” adds a separate entry of the source.", "data": [{"smiles": "Oc1ncnc2[nH]ncc12", "note": "[Allopurinol, allopurinol]", "values": [{"measurement": "decrease in 24 hr fractional excretion of urate compared with baseline", "setting": "[1]; 0-24 h, allopurinol 300 mg", "result": 12.0, "unit": "%"}, {"measurement": "decrease in CLUR compared with baseline", "setting": "[1]; 0-24 h, allopurinol 300 mg", "result": 8.5, "unit": "%"}, {"measurement": "decrease in 24‐hour AeUR compared with baseline", "setting": "[1]; 0-24 h, allopurinol 300 mg alone or with verinurad 10 mg", "result": 47.4, "unit": "%"}, {"measurement": "CLUR, Mean (SD)", "setting": "[1]; [5]", "result": "6.50 (1.18) mL/min"}, {"measurement": "FEUA, Mean (SD)", "setting": "[1]; [5]", "result": "4.06 (0.47) %"}, {"measurement": "AeUR, Change From Baseline (%)", "setting": "[1]; [5]", "result": "−46.8 (7.3) %"}, {"measurement": "CLUR, Change From Baseline (%)", "setting": "[1]; [5]", "result": "−6.0 (12.0) %"}, {"measurement": "FEUA, Change From Baseline (%)", "setting": "[1]; [5]", "result": "−9.7 (9.2) %"}, {"measurement": "AeUR, Mean (SD)", "setting": "[1]; [6]", "result": "231 (45) mg"}, {"measurement": "AeUR, Mean (SD)", "setting": "[1]; [7]", "result": "363 (73) mg"}, {"measurement": "CLUR, Mean (SD)", "setting": "[1]; [7]", "result": "5.00 (1.13) mL/min"}, {"measurement": "FEUA, Mean (SD)", "setting": "[1]; [7]", "result": "3.69 (0.59) %"}, {"measurement": "AeUR, %Change From Baseline", "setting": "[1]; [7]", "result": "−47.4 (7.6) %"}, {"measurement": "CLUR, %Change From Baseline", "setting": "[1]; [7]", "result": "−8.50 (14.8) %"}, {"measurement": "FEUA, %Change From Baseline", "setting": "[1]; [7]", "result": "−12.0 (12.2) %"}, {"measurement": "decrease in rate of uric acid excretion", "setting": "[1]; 2‐3 hour urine collection interval postdose, allopurinol 300 mg", "result": 46, "unit": "%"}, {"measurement": "CLUR, Mean (SD)", "setting": "[1]; [8]", "result": "3.62 (1.30) mL/min"}, {"measurement": "FEUA, Mean (SD)", "setting": "[1]; [8]", "result": "3.19 (0.62) %"}, {"measurement": "AeUR, Change From Baseline (%)", "setting": "[1]; [8]", "result": "−45.4 (14.5) %"}, {"measurement": "CLUR, Change From Baseline (%)", "setting": "[1]; [8]", "result": "−9.4 (23.2) %"}, {"measurement": "FEUA, Change From Baseline (%)", "setting": "[1]; [8]", "result": "−7.6 (14.6) %"}, {"measurement": "maximum rate of uric acid excreted in urine compared with the maximum observed baseline rate", "setting": "[1]; highest mean rate, 2‐3 hour urine collection interval postdose (combination 2‐3 and 3‐4 hour), verinurad 10 mg, allopurinol 300 mg", "result": "−46", "unit": "%"}, {"measurement": "Ae0‐24", "setting": "[2]; [9]", "result": "25.4 (22.1‐29.2) mg"}, {"measurement": "Ae0‐24", "setting": "[2]; [10]", "result": "22.7 (19.2‐26.9) mg"}, {"measurement": "AUC on coadministration of verinurad, result in words", "setting": "[3]; [11]", "result": "unaffected; also recorded: unaltered"}, {"measurement": "increase in Cmax on coadministration of verinurad", "setting": "[3]; [12]", "result": 33, "unit": "%"}, {"measurement": "Cmax", "setting": "[3]; treatment ALLO 300 mg once daily, plasma, geometric LS mean (95% CI)", "result": "1.13 (0.89‐1.43) μg/mL"}, {"measurement": "maximum decrease in serum urate", "setting": "[4]", "result": 43, "unit": "%"}]}, {"smiles": "COc1cc2c(c(OC)c1OC)-c1ccc(OC)c(=O)cc1[C@@H](NC(C)=O)CC2", "note": "[Colchicine, colchicine, reference compound]", "values": [{"measurement": "plasma exposure on coadministration, result in words", "setting": "[3]", "result": "unaltered"}]}, {"smiles": "O=c1[nH]c(=O)c2c[nH]nc2[nH]1", "note": "[Oxypurinol, oxypurinol]", "values": [{"measurement": "increase in renal clearance on coadministration of verinurad", "setting": "[2]; [11]", "result": 93, "unit": "%"}, {"measurement": "increase in urinary excretion on coadministration of verinurad", "setting": "[2]; [11]", "result": 19, "unit": "%"}, {"measurement": "Ae0‐24", "setting": "[2]; [9]", "result": "231 (216‐248) mg"}, {"measurement": "Ae0‐24", "setting": "[2]; [10]", "result": "275 (262‐290) mg"}, {"measurement": "decrease in AUC on coadministration of verinurad", "setting": "[3]; [12]", "result": 38, "unit": "%"}, {"measurement": "decrease in Cmax on coadministration of verinurad", "setting": "[3]; [12]", "result": 32, "unit": "%"}, {"measurement": "decrease in AUC on coadministration of verinurad", "setting": "[3]; [13]", "result": "approximately 38%"}, {"measurement": "decrease in Cmax on coadministration of verinurad", "setting": "[3]; [13]", "result": "approximately 32%"}, {"measurement": "Cmax", "setting": "[3]; male, human, plasma, oral, 300 mg", "result": 12800, "unit": "ng/mL"}]}, {"smiles": "CC(C)(Sc1ccncc1-c1ccc(C#N)c2ccccc12)C(=O)O", "note": "[Verinurad]", "values": [{"measurement": "CLUR, Mean (SD)", "setting": "[1]; [5]", "result": "16.3 (4.57) mL/min"}, {"measurement": "FEUA, Mean (SD)", "setting": "[1]; [5]", "result": "11.6 (3.77) %"}, {"measurement": "AeUR, Change From Baseline (%)", "setting": "[1]; [5]", "result": "21.4 (23.3) %"}, {"measurement": "CLUR, Change From Baseline (%)", "setting": "[1]; [5]", "result": "153 (77.0) %"}, {"measurement": "FEUA, Change From Baseline (%)", "setting": "[1]; [5]", "result": "160 (96.6) %"}, {"measurement": "AeUR, Mean (SD)", "setting": "[1]; [6]", "result": "490 (71) mg"}, {"measurement": "AeUR, Mean (SD)", "setting": "[1]; [7]", "result": "739 (84) mg"}, {"measurement": "CLUR, Mean (SD)", "setting": "[1]; [7]", "result": "11.5 (2.74) mL/min"}, {"measurement": "FEUA, Mean (SD)", "setting": "[1]; [7]", "result": "9.19 (3.28) %"}, {"measurement": "AeUR, %Change From Baseline", "setting": "[1]; [7]", "result": "9.9 (21.5) %"}, {"measurement": "CLUR, %Change From Baseline", "setting": "[1]; [7]", "result": "122 (105) %"}, {"measurement": "FEUA, %Change From Baseline", "setting": "[1]; [7]", "result": "77.4 (36.0) %"}, {"measurement": "AeUR, Mean (SD)", "setting": "[1]; [8]", "result": "250 (52) mg"}, {"measurement": "CLUR, Mean (SD)", "setting": "[1]; [8]", "result": "6.74 (0.96) mL/min"}, {"measurement": "FEUA, Mean (SD)", "setting": "[1]; [8]", "result": "5.88 (1.78) %"}, {"measurement": "AeUR, Change From Baseline (%)", "setting": "[1]; [8]", "result": "4.2 (48.0) %"}, {"measurement": "CLUR, Change From Baseline (%)", "setting": "[1]; [8]", "result": "95.5 (148) %"}, {"measurement": "FEUA, Change From Baseline (%)", "setting": "[1]; [8]", "result": "49.9 (21.9) %"}, {"measurement": "CLR0‐24", "setting": "[2]; [10]", "result": "9.75 (7.73‐12.3) mL/min"}, {"measurement": "Ae0‐24", "setting": "[2]; [10]", "result": "67.2 (51.7‐87.4) μg"}, {"measurement": "CLR0‐24", "setting": "[2]; [14]", "result": "9.28 (7.43‐11.6) mL/min"}, {"measurement": "Ae0‐24", "setting": "[2]; [14]", "result": "66.8 (51.8‐86.1) μg"}, {"measurement": "plasma exposure on coadministration, result in words", "setting": "[3]", "result": "unaffected"}, {"measurement": "maximum decrease in serum urate", "setting": "[4]", "result": 51, "unit": "%"}]}]}
